We go through 18 molecules from PubChem BioAssay.

A short description of experiment [1]: OD615 S. cerevisiae growth inhibition, permissive medium, pilot counter-assay, permissive growth control for S. cerevisiae lifespan shortening project (AID 705;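 active = growth inhibition above 25% in both replicates, a cutoff set 3 SD above the mean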). The following applies: OD615, 24 h, at 10 µM, active compounds read high. An outline of the steps: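 Material: engineered DeaD yeast; Compound: one dose 10 µM, DMSO 0.25% final; Detection: absorbance (optical density) at 615 nm; Buffer or medium: permissive raffinose/galactose medium; Timing: 24 h exposure, 30 °C.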

The nature of experiment [2]: Restrictive medium S. cerevisiae growth inhibition, OD615, pilot screen of yeast lifespan reduction project, restrictive growth control (AID 706;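 active = growth inhibition above a set limit, 3 SD over mean compound inhibition, in both replicates, cut at about 43% in these data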;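 also: modified DeaD lifespan yeast strain shifted to restrictive glucose medium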). The note with it: OD615, 48 h, at 10 µM, active compounds read high. An outline of the steps:
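Buffer or medium: restrictive glucose medium (CSMM-D); test system: modified S. cerevisiae; doses: single dose of 10 µM compound final, 0.25% DMSO; schedule: 48 h compound exposure at 30 °C; detection: absorbance (optical density) measured at 615 nm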

The nature of experiment [3]: viability gain of MRP-1-high H69AR cells under doxorubicin, pilot screen, MRP-1 activator project, CellTiter-Glo, duplicate (AID 807;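 active = viability increase at or above a cutoff of the median across tested compounds plus 3 SD, cut at about 8.5% in these data, passing the limit was not always enough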;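 also: compound pretreatment 18-22 h then 72 h combined with doxorubicin; 0% = doxorubicin alone and 100% = vehicle without doxorubicin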). The note with it: H69AR viability with doxorubicin, CellTiter-Glo luminescence; at 10 µM; active compounds read high. On the technique in general: ATP-based viability assays read luminescence as a measure of living cells.
Experiment [4] is described as follows: growth suppression of beta-catenin knockout HCT116, pilot screen, human colon tumor cells (AID 823;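 active = cell viability at or below a set limit in both duplicate runs, the limit being the all-compound median minus 4 SD, cut at about 23% in these data, passing the limit was not always enough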;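 also: 0% = wells killed by 20 µM Hyamine and 100% = untreated DMSO cell wells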). The note with it: CellTiter-Glo, 60 h, at 10 µM, active compounds read low.
Experiment [5] is described as follows: growth suppression of PTEN-deleted HCT116, pilot screen, cell-based, HCT116 clonal line, CellTiter-Glo (AID 824;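 active = viability at or below 27.92% in each of two runs, the all-compound median minus 4 SD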;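 also: 0% = 20 µM Hyamine control and 100% = vehicle cell control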). The following applies: 60 h, at 10 µM, active compounds read low.
The nature of experiment [6]: inhibitors of the yeast RAM network, pilot screen, dse1pr::URA3 reporter, 5-FOA selection (AID 869;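 active = inhibition over a set limit, the all-compound mean plus 3 SD, in both replicate runs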;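 also: 0% = DMSO wells with no growth and 100% = 10 µM 1-NA-PP1 with full growth; RAM network block rescues cells from 5-FOA so hits raise OD615 growth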). The note with it: S. cerevisiae dse1pr::URA3 5-FOA growth, OD615, 2 d; at 10 µM; active compounds read high; strain carries analog-sensitive mutant Cbk1 kinase.
A short description of experiment [7]: RAM signaling pathway blockade in yeast – S. cerevisiae, Pdr1DBD-CYC8 efflux-inhibited sensitized strain, primary screen (AID 1298).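 Also: 0% = DMSO untreated cells without growth and 100% = 10 µM 1-NA-PP1 full growth; higher means more yeast growth rescued from 5-FOA killing.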 The following applies: S. cerevisiae cbk1-as DSE1-URA3 strain, 5-FOA growth OD615, 2 d; at 50 µM; active compounds read high.

SMILES strings stand for the structures. Unmarked numbers belong to inactive results. Records with an inconclusive call do not appear. Activity calls are given as the source filed them.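 The calls were made as follows, unless noted: active = RAM network inhibition above 8.4% in each of two replicates, 3 SD over the compound average; inconclusive = above 8.4% inhibition in only one replicate; inactive = 8.4% inhibition or less in each replicate.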

Take `Cc1cc(C)cc(N(CC(=O)NCc2ccco2)S(=O)(=O)c2c(C)noc2C)c1`: the growth inhibition was -22% in experiment [1] and -17.1% in experiment [2]. The viability increase in experiment [3] was -4.19%. The values for the viability in experiment [4] and in experiment [5] were 95.2% and 84.5%, respectively. For the same molecule, the inhibition (usually the change of the read-out against control, counted positive when it falls) in experiment [6] was 2.42%. The RAM network inhibition in experiment [7] was 5.53%.
In the case of `CC(c1ccccc1)C1C(C#N)=C(N)OC2=C1C(=O)CC(C)(C)C2` (stereo unspecified), the results for the growth inhibition in experiment [1] and in experiment [2] were -6.48% and -7.79%, respectively. For the same molecule, in experiment [3], the viability increase was -5.71%. The viability (usually a read-out of living cells in per cent, often relative to untreated cells) in experiment [4] was 78.4%; in experiment [5], 78.9%. The inhibition in experiment [6] was 1.78%. For the same molecule, in experiment [7], the RAM network inhibition is 25.6% (active).
On to `Cc1ccc(S(=O)(=O)/N=C(/Nc2nc(C)cc(C)n2)N2CCOCC2)cc1`, for which the growth inhibition in experiment [1] is -0.825%; in experiment [2] it was -15.5%. Further, the viability increase in experiment [3] is -3.21%. For the same molecule, the viability in experiment [4] was 98.7%; in experiment [5], 97.4%. The inhibition in experiment [6] was 1.6%. Moreover, the RAM network inhibition in experiment [7] was 4.96%.
For `O=C(Nc1c(C(=O)N2CCCCC2)cnn1-c1ccccc1)c1ccccc1`, the growth inhibition in experiment [1] was -13.8%; in experiment [2], -4.25%. In addition, the viability increase in experiment [3] is -1.28%. Further, the viability in experiment [4] is 105%; in experiment [5] it was 92%. Besides, the inhibition in experiment [6] is 1.99%. For the same molecule, the RAM network inhibition in experiment [7] was 2.44%.
As for `N#CC1=C2SCN(Cc3ccco3)CN2C(=O)CC1c1c(F)cccc1Cl` (stereo unspecified), the figures for the growth inhibition in experiment [1] and in experiment [2] were -2.04% and 20.3%, respectively. The viability increase in experiment [3] was -4.91%. Also, the values for the viability in experiment [4] and in experiment [5] were 88% and 88.1%, respectively. Also, the inhibition in experiment [6] was 1.95%. The RAM network inhibition in experiment [7] is 4.76%.
As for `O=C(N1CCOCC1)N1CCN(c2ccccc2F)CC1`, the figures for the growth inhibition in experiment [1] and in experiment [2] were -0.135% and 0.07%, respectively. Also, the viability increase in experiment [3] was -2.64%. For the same molecule, the viability in experiment [4] was 97.9%; in experiment [5], 99.7%. The inhibition in experiment [6] was 0.325%. The RAM network inhibition in experiment [7] is 4.21%.
As to `O=C(Nc1ccccc1)c1ccc(S(=O)(=O)N2CCCCC2)cc1`, the growth inhibition in experiment [1] was 3.41%; in experiment [2], -0.37%. Also, the viability increase in experiment [3] was 0.95%. The viability is 97.8% in experiment [4] and 82.5% in experiment [5]. Besides, in experiment [6], the inhibition was 0.395%. Also, the RAM network inhibition in experiment [7] was 2.23%.
For `CCOC(=O)c1nnn(-c2nonc2N)c1-c1ccccc1`, the growth inhibition in experiment [1] was -8.1%; in experiment [2], 7.27%. In addition, the viability increase in experiment [3] is -0.46%. Moreover, the viability in experiment [4] was 98.7%; in experiment [5] it was 103%. In experiment [6], the inhibition was 2.83%. For the same molecule, in experiment [7], the RAM network inhibition is 5.09%.
For `Cn1c(Cn2c(=O)sc3ccccc32)nnc1SCc1ccccc1F`, the values for the growth inhibition in experiment [1] and in experiment [2] were -4.61% and 5.46%, respectively. Further, the viability increase in experiment [3] was -0.13%. Also, the viability was 96.6% in experiment [4] and 97.4% in experiment [5]. Besides, in experiment [6], the inhibition is 2.95%. Further, in experiment [7], the RAM network inhibition was 5.27%.
In the case of `CCOc1ccccc1NC(=O)c1c(NC(=O)CNCc2ccco2)sc2c1CCC2`, the growth inhibition was 7.42% in experiment [1] and -15.1% in experiment [2]. In experiment [3], the viability increase is -6.75%. The viability in experiment [4] is 76.7%; in experiment [5] it was 55.5%. Also, in experiment [6], the inhibition was 1.43%. In addition, the RAM network inhibition in experiment [7] is 8.57%.
In the case of `COc1ccc(S(=O)(=O)Nc2cc(Cl)ccc2OC)cc1`, the growth inhibition in experiment [1] is -12.3%; in experiment [2] it was -21.9%. In experiment [3], the viability increase was -6.67%. Moreover, the viability in experiment [4] was 16.5% (active); in experiment [5] it was 17.1% (active). In experiment [6], the inhibition is 0.78%. In addition, the RAM network inhibition in experiment [7] was 6.09%.
`COc1ccc(Cl)cc1Nc1nc(N2CCCC2)nc(N2CCCC2)n1`: the growth inhibition in experiment [1] was 2.74%; in experiment [2] it was 2.22%. Also, in experiment [3], the viability increase is 0.95%. Further, the viability in experiment [4] is 95.5%; in experiment [5], 93.3%. Further, the inhibition in experiment [6] is 0.095%. Moreover, the RAM network inhibition in experiment [7] is 6.43%.
In the case of `CCN(CCNC(=O)C1CCN(c2nnc(-n3cccc3)s2)CC1)c1ccccc1`, the growth inhibition in experiment [1] is -4.1%; in experiment [2], -6.63%. For the same molecule, the viability increase in experiment [3] is -3.79%. The viability is 90.6% in experiment [4] and 92.7% in experiment [5]. The inhibition in experiment [6] was 0.38%. The RAM network inhibition in experiment [7] is 8.71%.
For `CCC(=NCCc1ccccc1)C1=C(O)CCC1=O`, the growth inhibition in experiment [1] was 3.04%; in experiment [2], -0.44%. The viability increase in experiment [3] was -2.05%. The results for the viability in experiment [4] and in experiment [5] were 98.3% and 98.8%, respectively. For the same molecule, in experiment [6], the inhibition is 0.325%. The RAM network inhibition in experiment [7] was 2.13%.
On to `COc1ccc(CN2CCN(C(=O)c3cccs3)CC2)cc1Br`, for which the growth inhibition in experiment [1] is -11.5%; in experiment [2] it was -13.4%. The viability increase in experiment [3] is -1.27%. Besides, the viability in experiment [4] is 85.4%; in experiment [5], 87.9%. Moreover, the inhibition in experiment [6] was 0.72%. Moreover, in experiment [7], the RAM network inhibition is 2.53%.
Take `Nc1nc2n(n1)C(c1ccc(Cl)cc1)CC(c1ccc(F)cc1)N2` (stereo unspecified): the growth inhibition is -3.33% in experiment [1] and 13% in experiment [2]. The viability increase in experiment [3] is 5.31%. Also, the viability in experiment [4] is 92.5%; in experiment [5], 80.8%. Also, the inhibition in experiment [6] is 0.43%. The RAM network inhibition in experiment [7] was 5.91%.
Turning to `Cc1cccc(-n2ncc3c(N(C)Cc4ccccc4)ncnc32)c1`, the growth inhibition in experiment [1] was -2.16%; in experiment [2], -0.895%. Also, the viability increase in experiment [3] was 5.35%. Further, the values for the viability in experiment [4] and in experiment [5] were 109% and 88.7%, respectively. Besides, in experiment [6], the inhibition was 0.7%. In experiment [7], the RAM network inhibition is 4.33%.
For the molecule `CC(=O)N1CCc2cc(C(=O)CN3CCN(c4cccc(Cl)c4)CC3)ccc21`, the results for the growth inhibition in experiment [1] and in experiment [2] were -11% and -7.26%, respectively. In addition, the viability increase in experiment [3] was 0.32%. The viability in experiment [4] was 69.3%; in experiment [5], 76.8%. The inhibition in experiment [6] is 1.65%. Also, the RAM network inhibition in experiment [7] is 3.12%.
